Test: Minimum effective concentration (MEC) value was determined as a measure of anti-coccidial activity (MEC is expressed as mmol/kg of feed).
Assay type: functional
Procedure, shortened: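 Dietary activity was graded by the lowest effective feed level, originally in ppm and converted to mmol/kg of feed. Where MEC was only bounded (>250 ppm or >500 ppm), it was assigned the next higher feed level.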

Question: With O=c1cnn(-c2ccc(S(=O)(=O)N3CCOCC3)c(Cl)c2)c(=O)[nH]1 as the molecule, how does the MEC read?
Answer: 30 p.p.m.

Question: Which MEC does the source give for Cc1cc(-n2ncc(=O)[nH]c2=O)cc(C)c1S(=O)(=O)N1CCOCC1 here?
Answer: 15 p.p.m.

Question: With O=c1cnn(-c2cc(Cl)c(S(=O)(=O)N3CCOCC3)c(Cl)c2)c(=O)[nH]1 as the molecule, how does the MEC read?
Answer: 30 p.p.m.

Question: For O=c1cnn(-c2cccc(Cl)c2)c(=O)[nH]1, which MEC is on record?
Answer: 125 p.p.m.

Question: Which MEC does the source give for Cc1cc(C)cc(-n2ncc(=O)[nH]c2=O)c1 here?
Answer: 30 p.p.m.

Question: Which MEC does the source give for Cc1cc(Cl)cc(-n2ncc(=O)[nH]c2=O)c1 here?
Answer: 15 p.p.m.

Question: Which MEC does the source give for O=c1cnn(-c2ccc(S(=O)(=O)c3ccc(Cl)cc3)cc2)c(=O)[nH]1 here?
Answer: 4 p.p.m.

Question: Which MEC does the source give for Cc1cc(-n2ncc(=O)[nH]c2=O)cc(Cl)c1Sc1ccc(Cl)cc1 here?
Answer: 0.2 p.p.m.

Question: For COc1c(Cl)cc(-n2ncc(=O)[nH]c2=O)cc1Cl, which MEC is on record?
Answer: 250 p.p.m.

Question: For O=c1cnn(-c2cc(Cl)c(S(=O)(=O)c3ccc(Cl)cc3)c(Cl)c2)c(=O)[nH]1, which MEC is on record?
Answer: 0.5 p.p.m.

Question: Which MEC does the source give for O=c1cnn(-c2cc(Cl)cc(Cl)c2)c(=O)[nH]1 here?
Answer: 4 p.p.m.

Question: With O=c1cnn(-c2ccccc2)c(=O)[nH]1 as the molecule, how does the MEC read?
Answer: 500 p.p.m.

Question: For O=c1cnn(-c2ccc(Sc3ccc(Cl)cc3)c(Cl)c2)c(=O)[nH]1, which MEC is on record?
Answer: 2 p.p.m.

Question: With O=c1cnn(-c2cc(Cl)c(Sc3ccc(Cl)cc3)c(Cl)c2)c(=O)[nH]1 as the molecule, how does the MEC read?
Answer: 0.2 p.p.m.

Question: With O=c1cnn(-c2ccc(S(=O)(=O)c3ccc(Br)cc3)cc2)c(=O)[nH]1 as the molecule, how does the MEC read?
Answer: 8 p.p.m.

Question: Which MEC does the source give for Cc1cc(-n2ncc(=O)[nH]c2=O)cc(C)c1S(=O)(=O)c1ccc(Cl)cc1 here?
Answer: 1 p.p.m.

Question: With Cc1cc(-n2ncc(=O)[nH]c2=O)cc(C)c1[S+]([O-])c1ccc(Cl)cc1 (centres undefined) as the molecule, how does the MEC read?
Answer: 1 p.p.m.

Question: With Cc1cc(-n2ncc(=O)[nH]c2=O)cc(Cl)c1S(=O)(=O)c1ccc(Cl)cc1 as the molecule, how does the MEC read?
Answer: 8 p.p.m.

Question: Which MEC does the source give for O=c1cnn(-c2ccc(S(=O)(=O)c3ccccc3)cc2)c(=O)[nH]1 here?
Answer: 30 p.p.m.

Question: Which MEC does the source give for O=C(c1ccc(Cl)cc1)c1c(Cl)cc(-n2ncc(=O)[nH]c2=O)cc1Cl here?
Answer: 0.5 p.p.m.

Question: Which MEC does the source give for CS(=O)(=O)c1ccc(-n2ncc(=O)[nH]c2=O)cc1 here?
Answer: 500 p.p.m.

Question: Which MEC does the source give for O=c1cnn(-c2ccc([N+](=O)[O-])cc2)c(=O)[nH]1 here?
Answer: 250 p.p.m.

Question: With O=c1cnn(-c2ccc(Oc3ccccc3)cc2)c(=O)[nH]1 as the molecule, how does the MEC read?
Answer: 500 p.p.m.

Question: For O=c1cnn(-c2ccc(Oc3ccc(I)cc3)c(Cl)c2)c(=O)[nH]1, which MEC is on record?
Answer: 7.5 p.p.m.

Question: Which MEC does the source give for CSc1ccc(Oc2ccc(-n3ncc(=O)[nH]c3=O)cc2C)cc1 here?
Answer: 2 p.p.m.

Question: For Cc1cc(-n2ncc(=O)[nH]c2=O)ccc1Oc1ccc(Br)cc1, which MEC is on record?
Answer: 7.5 p.p.m.

Question: Which MEC does the source give for CSc1ccc(Oc2ccc(-n3ncc(=O)[nH]c3=O)cc2Cl)cc1 here?
Answer: 3.8 p.p.m.

Question: Which MEC does the source give for CC(=O)c1ccc(Sc2c(C)cc(-n3ncc(=O)[nH]c3=O)cc2Cl)cc1 here?
Answer: 0.25 p.p.m.

Question: Which MEC does the source give for O=c1cnn(-c2ccc(Oc3ccc4cc(Br)ccc4c3)c(Cl)c2)c(=O)[nH]1 here?
Answer: 7.5 p.p.m.

Question: Which MEC does the source give for O=c1cnn(-c2ccc(Sc3ccc4ccccc4c3)c(Cl)c2)c(=O)[nH]1 here?
Answer: 125 p.p.m.

Question: For CSc1ccc(Oc2c(C)cc(-n3ncc(=O)[nH]c3=O)cc2C)cc1, which MEC is on record?
Answer: 2 p.p.m.

Question: With COc1cc(-n2ncc(=O)[nH]c2=O)cc(OC)c1OC as the molecule, how does the MEC read?
Answer: 1000 p.p.m.

Question: For CC(=O)c1ccc(Oc2c(C)cc(-n3ncc(=O)[nH]c3=O)cc2Cl)cc1, which MEC is on record?
Answer: 2 p.p.m.

Question: For Cc1cc(-n2ncc(=O)[nH]c2=O)ccc1Oc1ccc(Cl)cc1Cl, which MEC is on record?
Answer: 7.5 p.p.m.

Question: Which MEC does the source give for Cc1cc(-n2ncc(=O)[nH]c2=O)ccc1Oc1ccc(Cl)cc1 here?
Answer: 60 p.p.m.

Question: Which MEC does the source give for O=c1cnn(-c2cccc(C(F)(F)F)c2)c(=O)[nH]1 here?
Answer: 30 p.p.m.

Question: For Cc1cc(-n2ncc(=O)[nH]c2=O)cc(Cl)c1Oc1ccc(Cl)cc1, which MEC is on record?
Answer: 3.8 p.p.m.

Question: Which MEC does the source give for CSc1ccc(Oc2c(C)cc(-n3ncc(=O)[nH]c3=O)cc2C)cc1C here?
Answer: 2 p.p.m.

Question: With Cc1cc(-n2ncc(=O)[nH]c2=O)ccc1Oc1ccc(S(C)(=O)=O)cc1 as the molecule, how does the MEC read?
Answer: 4 p.p.m.

Question: For Cc1cc(-n2ncc(=O)[nH]c2=O)cc(Cl)c1Oc1ccc(C(C)O)cc1 (centres undefined), which MEC is on record?
Answer: 2 p.p.m.

Question: For CCN(C)S(=O)(=O)c1ccc(Oc2c(C)cc(-n3ncc(=O)[nH]c3=O)cc2Cl)c(Cl)c1, which MEC is on record?
Answer: 3.8 p.p.m.

Question: With Cc1cc(-n2ncc(=O)[nH]c2=O)cc(Cl)c1Oc1ccc(S(=O)(=O)NC2CC2)cc1Cl as the molecule, how does the MEC read?
Answer: 15 p.p.m.

Question: For O=c1cnn(-c2cc(Cl)c(Cc3ccc(Cl)cc3)c(Cl)c2)c(=O)[nH]1, which MEC is on record?
Answer: 0.25 p.p.m.

Question: Which MEC does the source give for O=c1cnn(-c2ccc(Oc3ccc(Cl)cc3Cl)c(Cl)c2)c(=O)[nH]1 here?
Answer: 7.5 p.p.m.

Question: Which MEC does the source give for O=c1cnn(-c2ccc(F)c(C(F)(F)F)c2)c(=O)[nH]1 here?
Answer: 15 p.p.m.

Question: Which MEC does the source give for N#Cc1cccc(-n2ncc(=O)[nH]c2=O)c1 here?
Answer: 30 p.p.m.

Question: With O=c1cnn(-c2ccc(Cc3ccc(Cl)cc3)c(Cl)c2)c(=O)[nH]1 as the molecule, how does the MEC read?
Answer: 8 p.p.m.

Question: For COc1cc(OC)cc(-n2ncc(=O)[nH]c2=O)c1, which MEC is on record?
Answer: 500 p.p.m.

Question: With O=c1cnn(-c2ccc(Br)c(C(F)(F)F)c2)c(=O)[nH]1 as the molecule, how does the MEC read?
Answer: 15 p.p.m.

Question: With O=c1cnn(-c2ccc(C(O)c3ccc(Cl)cc3)c(Cl)c2)c(=O)[nH]1 (centres undefined) as the molecule, how does the MEC read?
Answer: 2 p.p.m.

Question: Which MEC does the source give for Cc1cc(-n2ncc(=O)[nH]c2=O)cc(C)c1C(=O)c1ccc(Cl)cc1 here?
Answer: 15 p.p.m.

Question: For Cc1cc(-n2ncc(=O)[nH]c2=O)ccc1C(O)c1ccccc1 (centres undefined), which MEC is on record?
Answer: 30 p.p.m.

Question: For N#CC(c1ccc(Cl)cc1)c1c(Cl)cc(-n2ncc(=O)[nH]c2=O)cc1Cl (centres undefined) [DICLAZURIL], which MEC is on record?
Answer: 0.1 p.p.m.

Question: With Cc1cc(-n2ncc(=O)[nH]c2=O)cc(C)c1Sc1ccc(Cl)cc1 [TIAZURIL] as the molecule, how does the MEC read?
Answer: 0.5 p.p.m.

Source: ChEMBL document CHEMBL1125267, “Linear discriminant and multiple regression analyses of anticoccidial triazines” (1991)
